Experimental data reported in ChEMBL document CHEMBL4411342, “Pyrrolomycins as antimicrobial agents. Microwave-assisted organic synthesis and insights into their antimicrobial mechanism of action” (Bioorg Med Chem, 2019).

Assays:
Sortase A = target: T1, Sortase A (Staphylococcus aureus, UniProt Q9S446); assay: Inhibition of Staphylococcus aureus SrtA using dabcyl-QALPETGEE-edans as substrate preincubated for 1 hr followed by substrate addition and measured at 1 min interval for 1 hr by fluorescence assay
T1 sequence (Q9S446 whole entry): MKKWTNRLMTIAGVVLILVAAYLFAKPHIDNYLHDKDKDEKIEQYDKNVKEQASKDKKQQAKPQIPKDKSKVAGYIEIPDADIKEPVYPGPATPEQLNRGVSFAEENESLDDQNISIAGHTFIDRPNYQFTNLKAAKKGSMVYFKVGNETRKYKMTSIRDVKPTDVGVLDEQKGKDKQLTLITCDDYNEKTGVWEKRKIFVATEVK
In short: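 Recombinant S. aureus SrtA (10 µM) preincubated 1 h at 37 °C in 50 mM Tris-HCl, 5 mM CaCl2, 150 mM NaCl, pH 7.5 with increasing inhibitor levels; FRET peptide added to 50 µM final. Cleavage fluorescence read at ex 350/em 495 nm; progress curves used for IC50. Stocks 10 mM in DMSO; berberine chloride positive control, enzyme-free substrate negative control.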

Pseudomonas aeruginosa = assay: Antibiofilm activity against Pseudomonas aeruginosa ATCC 15442 after 24 hrs by crystal violet staining based assay; assay type: functional, organism-based; conditions: ATCC 15442, 24 h
In short: (§1)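 Overnight TSB + 2% w/v glucose cultures (37 °C, 24 h) diluted to 0.5 McFarland, inoculated into 96-well plates of TSB/2% glucose with compound (100 µg/mL screen, or 100–0.001 µM for IC50). Static 37 °C, 24 h; wells PBS-washed, 0.1% crystal violet 30 min, solubilized in 33% acetic acid, OD 540 nm. % inhibition vs growth control; duplicates, ≥3 independent experiments.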

Staphylococcus aureus [1] = assay: Antibiofilm activity against Staphylococcus aureus ATCC 25923 after 24 hrs by crystal violet staining based assay; assay type: functional, organism-based; conditions: ATCC 25923, 24 h; in short: as §1
Staphylococcus aureus [2] = assay: Inhibition of Staphylococcus aureus AtlA assessed as reduction in enzyme activity at 1 uM measured after 24 hrs y methylene blue staining based zymography relative to control
In short: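 Spent medium from 24 h static S. aureus cultures (1 µM compound; untreated and 0.1% DMSO controls) was centrifuged, and the supernatant was lyophilized and resuspended in Tris-HCl pH 7.4. Proteins were run on 12% SDS-PAGE containing 1 mg/mL Micrococcus lysodeikticus cells. The gel was renatured (Triton X-100 buffer, 37 °C, 16–48 h) and stained with 0.1% methylene blue. Clear bands were quantified by densitometry as lysozyme µg equivalents, in triplicate.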

Staphylococcus aureus [3] = assay: Inhibition of Staphylococcus aureus AtlA assessed as reduction in biofilm formation at 1 uM measured after 24 hrs
In short: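 S. aureus overnight culture (TSB + 2% glucose, 37 °C, 200 rpm) inoculated 1:100 into TSB/2% glucose containing 1 µM compound (from DMSO stock) in 24-well plates. Static incubation at 37 °C for 24 h. Biofilm inhibition is expressed relative to untreated cultures. Untreated and 0.1% DMSO controls. Triplicate cultivations.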

Structure (SMILES)	IC50 (Sortase A)	IC50 (Pseudomonas aeruginosa)	IC50 (Staphylococcus aureus [1])	fold change (FC) (Staphylococcus aureus [2])	inhibition (Staphylococcus aureus [3])
O=C(c1cc(Cl)c(Cl)[nH]1)c1cc(Cl)cc(Cl)c1O	300 µM	236 µM	0.92 µM		
O=C(c1cc(Cl)cc(Cl)c1O)c1[nH]c(Br)c(Br)c1Br	130 µM	106 µM	20.3 µM		
O=C(c1cc(Br)cc(Br)c1O)c1[nH]c(Br)c(Br)c1Br	140 µM	74.8 µM	0.0034 µM	2	< 80%
O=C(c1cc(Cl)cc(Cl)c1O)c1[nH]c(Cl)c(Cl)c1Br	130 µM	170 µM	0.1 µM		
O=C(c1cc(Br)ccc1O)c1[nH]c(Br)c(Cl)c1Br	250 µM	78.9 µM	0.0087 µM	2	< 80%
O=C(c1cc(Cl)cc(Cl)c1O)c1[nH]c(Cl)c(Br)c1Cl	160 µM	18.6 µM	0.0247 µM		
